In ChEMBL document CHEMBL2311343, “Investigations into the synthesis, radiofluorination and conjugation of a new [¹⁸F]fluorocyclobutyl prosthetic group and its in vitro stability using a tyrosine model system” (Bioorg Med Chem, 2013):

What was measured:
[1] = Stability of the compound in human plasma at 22 MBq/mL after 5 mins; format: ADME, cell-free; conditions: read-out: Stability
[2] = tested on: Plasma; assay: (§1) Stability of the compound in rat plasma at 22 MBq/mL up to 120 mins; format: ADME, cell-free; conditions: 2 h
In short: (§2)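 Radiotracer at 22 MBq/mL incubated in human or rat plasma at 37 °C; sampled at 0, 30, 60, 90 and 120 min. Proteins precipitated with MeOH and centrifuged. Supernatant analysed by radio-HPLC and by radio-TLC (BuOH/AcOH/H2O 12:3:5). Intact tracer expressed as % of the 0 min sample.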

[3] = Stability of the compound in human plasma at 22 MBq/mL up to 120 mins; format: ADME, cell-free; conditions: read-out: Stability; in short: as §2
[4] = Metabolic stability in Han Wistar rat hepatocytes at 1 uM after 60 mins; format: ADME, cell-based, Hepatocyte; conditions: read-out: Stability
In short: (§3)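 Hepatocytes isolated from Han Wistar rat liver by two-step perfusion and Percoll purification; viability by trypan blue. Incubated at 0.5×10^6 viable cells/mL in Williams' medium E + 5% FCS with 1 µM compound, shaken continuously. Aliquots taken at 2–60 min and quenched with cold methanol, frozen overnight, centrifuged. Supernatant analysed by LC-MS/MS.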

[5] = Metabolic stability in Han Wistar rat hepatocytes at 1 uM after 8 mins; format: ADME, cell-based, Hepatocyte; conditions: read-out: Stability; in short: as §3
[6] = Metabolic stability in Han Wistar rat hepatocytes at 1 uM after 30 mins; format: ADME, cell-based, Hepatocyte; conditions: read-out: Stability; in short: as §3
[7] = Metabolic stability in Han Wistar rat hepatocytes at 1 uM after 45 mins; format: ADME, cell-based, Hepatocyte; conditions: read-out: Stability; in short: as §3
[8] = Metabolic stability in Han Wistar rat hepatocytes at 1 uM after 2 mins; format: ADME, cell-based, Hepatocyte; conditions: read-out: Stability; in short: as §3
[9] = Metabolic stability in Han Wistar rat hepatocytes at 1 uM after 16 mins; format: ADME, cell-based, Hepatocyte; conditions: read-out: Stability; in short: as §3
[10] = Lipophilicity, log D of the compound; format: physicochemical; conditions: octanol/water
In short: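 Shake-flask logD, run manually in two vials. Compound (0.1 mg) in octanol saturated with 10 mM phosphate buffer pH 7.4, sonicated 3 min, shaken 4 min at 20 °C. Phases separated by centrifugation, then quantified by reversed-phase HPLC with UV at 254 nm by peak area.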

[11] = tested on: DU-145; assay: Cellular uptake in human DU145 cells assessed per 1-'5 cells at 0.2 MBq after 10 mins by gamma counting; format: ADME, cell-based; conditions: du-145, 10 min
In short: (§4)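 Sub-confluent cells seeded 1–2 days earlier (A549 and DU145 in DMEM + 10% FBS; NCI-H460 in DMEM/F-12 + 10% FBS). Washed with PBS, then incubated with 0.2 MBq radiotracer per well in PBS + 0.1% BSA (8% EtOH) at 37 °C, 5% CO2, for 10, 20, 30 and 60 min. Washed, lysed in 1 M NaOH and gamma-counted. Expressed as % applied dose per 10^5 cells, decay-corrected, in triplicate.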

[12] = tested on: NCI-H460; assay: Cellular uptake in human NCI-H460 cells at 0.2 MBq up to 60 mins by gamma counting in presence of FET; format: ADME, cell-based; conditions: nci-h460, 1 h
[13] = tested on: NCI-H460; assay: Cellular uptake in human NCI-H460 cells assessed per 1-'5 cells at 0.2 MBq after 10 mins by gamma counting; format: ADME, cell-based; conditions: nci-h460, 10 min; in short: as §4
[14] = tested on: A549; assay: Cellular uptake in human A549 cells at 0.2 MBq up to 60 mins by gamma counting in presence of L-3-FCBT; format: ADME, cell-based; conditions: a549, 1 h
[15] = as §1; format: ADME, cell-free; conditions: read-out: Stability; in short: as §2
[16] = tested on: A549; assay: Cellular uptake in human A549 cells assessed per 1-'5 cells at 0.2 MBq after 30 mins by gamma counting; format: ADME, cell-based; conditions: a549, 0.5 h; in short: as §4
[17] = tested on: A549; assay: Cellular uptake in human A549 cells assessed per 1-'5 cells at 0.2 MBq after 10 mins by gamma counting; format: ADME, cell-based; conditions: a549, 10 min; in short: as §4
[18] = tested on: DU-145; assay: Cellular uptake in human DU145 cells at 0.2 MBq up to 60 mins by gamma counting in presence of L-3-FCBT; format: ADME, cell-based; conditions: du-145, 1 h
[19] = tested on: A549; assay: Cellular uptake in human A549 cells at 0.2 MBq by gamma counting; format: ADME, cell-based; conditions: TDE = time-dependent effect; in short: as §4
[20] = tested on: NCI-H460; assay: Cellular uptake in human NCI-H460 cells at 0.2 MBq up to 60 mins by gamma counting in presence of L-3-FCBT; format: ADME, cell-based; conditions: nci-h460, 1 h
[21] = tested on: A549; assay: Cellular uptake in human A549 cells at 0.2 MBq up to 60 mins by gamma counting in presence of FET; format: ADME, cell-based; conditions: a549, 1 h
[22] = tested on: DU-145; assay: Cellular uptake in human DU145 cells at 0.2 MBq up to 60 mins by gamma counting in presence of FET; format: ADME, cell-based; conditions: du-145, 1 h
[23] = tested on: NCI-H460; assay: Cellular uptake in human NCI-H460 cells at 0.2 MBq by gamma counting; format: ADME, cell-based; conditions: TDE = time-dependent effect; in short: as §4
[24] = tested on: DU-145; assay: Cellular uptake in human DU145 cells at 0.2 MBq by gamma counting; format: ADME, cell-based; conditions: TDE = time-dependent effect; in short: as §4
[25] = tested on: DU-145; assay: Cellular uptake in human DU145 cells assessed per 1-'5 cells at 0.2 MBq after 60 mins by gamma counting; format: ADME, cell-based; conditions: du-145, 1 h; in short: as §4
[26] = tested on: NCI-H460; assay: Cellular uptake in human NCI-H460 cells assessed per 1-'5 cells at 0.2 MBq after 60 mins by gamma counting; format: ADME, cell-based; conditions: nci-h460, 1 h; in short: as §4

SMILES: N[C@@H](Cc1ccc(OCC[18F])cc1)C(=O)O [FLORETYROSINE F18]
- remaining at 5 min, 22 MBq/mL [1]: 95%
- Stability [2]: Stable
- remaining at 2 h, 22 MBq/mL [3]: 87%

SMILES: N[C@@H](Cc1ccc(O[C@H]2C[C@@H](F)C2)cc1)C(=O)O
- remaining at 1 h, 1 µM [4]: 94%
- remaining at 8 min, 1 µM [5]: 99%
- remaining at 0.5 h, 1 µM [6]: 97%
- remaining at 0.75 h, 1 µM [7]: 95%
- remaining at 2 min, 1 µM [8]: 100%
- remaining at 16 min, 1 µM [9]: 98%

SMILES: N[C@@H](Cc1ccc(OCCF)cc1)C(=O)O [O-(2-FLUOROETHYL)-L-TYROSINE]
- logD [10]: -1.51

SMILES: N[C@@H](Cc1ccc(O[C@H]2C[C@@H]([18F])C2)cc1)C(=O)O
- Drug uptake [11]: 0.7%
- Drug uptake [12]: Not Active
- Drug uptake [13]: 0.7%
- Drug uptake [14]: Not Active
- remaining at 2 h, 22 MBq/mL [15]: > 99.9%
- Drug uptake [16]: 5.8%
- Drug uptake [17]: 2.8%
- remaining at 2 h, 22 MBq/mL [3]: > 99.9%
- Drug uptake [18]: Not Active
- Drug uptake [19]: tde
- Drug uptake [20]: Not Active
- Drug uptake [21]: Not Active
- Drug uptake [22]: Not Active
- Drug uptake [23]: tde
- Drug uptake [24]: tde
- Drug uptake [25]: 2.1%
- Drug uptake [26]: 2.1%
